Assay results: the EternaBench riboswitch data

Tested on: MS2 coat protein
Assay: apparent Kd, MS2 coat protein; higher = weaker binding; RNA-MaP array; FMN 200 µM where present
Procedure, shortened: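 Designs on Illumina sequencing-chip clusters, transcribed by stalled E. coli RNA polymerase, were exposed to SNAP-549-labelled MS2 coat protein in doubling steps from 0.7 or 1.5 nM up to 3 µM, without and then with constant ligand. The buffer held 100 mM Tris-HCl pH 7.5, 80 mM KCl, 4 mM MgCl2, BSA, DTT, yeast tRNA and Tween-20. Apparent Kd values are medians of filtered per-cluster binding-curve fits to green signal normalised to red-channel RNA signal and control-cluster median Fmax.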

[1] = designed as: OFF switch for flavin mononucleotide, no ligand
[2] = ligand present: flavin mononucleotide, designed as: OFF switch for flavin mononucleotide
[3] = designed as: ON switch for flavin mononucleotide, no ligand
[4] = ligand present: flavin mononucleotide, designed as: ON switch for flavin mononucleotide

Sequence | apparent Kd [1] [nM] | apparent Kd [2] [nM] | apparent Kd [3] [nM] | apparent Kd [4] [nM]
ACAUGAGGAUCACCCAUGUAAUGAUGGGUACUAUAUUAUUCGUAGGAUAUCGUUGUUAGUUUGUGCGAGAAGGACGAUUGCUUU | 871 | 1060 |  | 
ACAUGAGGAUCACCCAUGUAGAAUGAAGAAGGUAGAUACUUGAGGAUCACCCAUGUACAUGGGACUAAGGAUAUUCUAAUAAUU |  |  | 144 | 105
ACAUGAGGAUCACCCAUGUAGAAUGAAGAAGGUAGAUACUUGAGGCUCACCCAUGUACAUGGGACUAAGGAUAUUCUAAUAAUU |  |  | 42.7 | 27.7
ACAUGAGGAUCACCCAUGUAUACAUAGGAUAUUGGUGAUCAGGGAUGUUUUACAGGAUAUGUCUGCGAGAAGGAUGCAAGUAGU |  |  | 238 | 48.3
ACAUGAGGAUCACCCAUGUGAACAUAGGAUAUUGGUGAUCAGGCGUGUUAUACAGGAUAGGUCUGCGAGAAGGGUGUACGUUGC |  |  | 367 | 71.7
ACAUGAGGAUCACCCAUGUGUACAUAGGAUAUUGAGGAUUAGGGAUGUUGUUUUGGAUUUGCCCACAAGAAGGAUGAAAGUGUU |  |  | 9.68 | 8.68
ACAUGAGGAUCACCCAUGUGUGCAUAGGAUAUUGAGGAUUAGGGAUGUUUUUUUGGAUUUGCCCACAAGAAGGAUGAAAGUGUU |  |  | 10.6 | 10.5
ACAUGAGGAUCACCCAUGUUCACAUAGGAUAUUGAUUAUAUUGGUUUUAGAAUAGUAAUUAACCUCAAGAAGGAUGCCAGAUCU |  |  | 13.7 | 10.1
ACAUGAGGAUCACCCAUGUUCGUCGCGUUGUGUCGCGAGUCUGAGGAUAUCGAGGUGGGUUUUGUUGAGAAGGCGGGCCCGUGU |  |  | 129 | 151
ACAUGAGGAUGAGGAUAUUCAUACAUGAGGAUAGAAGAAGGCAUACAUGAGGAUCACCCAUGUAUACACAUGAGGAUCACCCAU | 82.5 | 85.3 |  | 
ACAUGAUAUGUAGGAUAUCACUACUUGUGUUAUAAAAUUGUAAUUUAGGAUUGAGAAGGACAUUUACAUGAGGAUCACCCAUGU | 14.7 | 11.6 |  | 
ACAUGAUCAGGAUAUACAUGAGGAUCACCCAUGUAAAUAAAAAAAAAACUUUCUUUAUGUAGAAGGGAUCUUGU | 21 | 30.1 |  | 
ACAUGCAAGUAGAAGGUCGGAUAUUUUGAUAACGAAGGAUAUACAGAAUCAUAUCCACAUGAUAACAUGAGGAUCACCCAUGUA | 15.2 | 15 |  | 
ACAUGCAUAGCGAUAUGAUCGAGAGAUCAUGUCGCUAAAAUUAGAAGGACAUGAGGAUCACCCAUGUAGGAUAUGGGAGCAUGA |  |  | 39.9 | 10.3
ACAUGCAUAGCGAUAUGAUCGAGAGAUCAUGUCGCUAAAGUUAGAAGGACAUGAGGAUCACCCAUGUAGGAUAUGGGAGCAUGA |  |  | 43.1 | 9.96
ACAUGCAUAGCGAUAUGAUCGAGAGAUCAUGUCGCUUAAAAUAGAAGGACAUGAGGAUCACCCAUGUAGGAUAUGGGAGCAUGA |  |  | 25.8 | 11.7
ACAUGCGGAUGAGGAUAUUCAUCCAUGAGGAUAGAAGAAGGCAUACAUGAGGAUCACCCAUGUAUACACAUGAGGAUCCCUUAU | 59 | 137 |  | 
ACAUGGAAUACAGGAUAUGUAAGUUUUAAGUAGAUUGGUUAUUACUUUACAACAGAAGGGUAAUACAUGAGGAUCACCCAUGUA |  |  | 19.1 | 16
ACAUGGAAUACAGGAUAUGUAAGUUUUAAGUGGAUUGGUUAUUACUUUACAACAGAAGGGUAAUACAUGAGGAUCACCCAUGUA |  |  | 30.1 | 25.3
ACAUUGCGAGGAUAUACAUGAGGAUCACCCAUGUGGUGGCAGAUACGGUAGGGCUAGUGUAGAAGGUGUCAUGG | 528 | 435 |  | 
ACAUUGUGAGGAUAUCCGAAGAAGGUCCGGAAGGUUCGGGUGGAGAAGGCACAUGAGGAUCACCCAUGUGUGGG | 51.8 | 137 |  | 
ACAUUGUUAGGAUAUGCUGCUCGUCACUUGCGUGAUGAGUAGCAGAAGGAACAUGAGGAUCACCCAUGUAAAAA | 33.1 | 44.3 |  | 
ACAUUGUUAGGAUAUGCUGCUCGUCACUUGCGUGAUGAGUAGCAGAAGGAACAUGAGGAUCACCCAUGUAAAGA | 33.7 | 56.1 |  | 
ACAUUUAAUACAGGAUAUGUUAGUAUACAGUAGAUUGGUUAUUACACAACAACAGAAGGGUAGUACAUGAGGAUCACCCAUGUA |  |  | 15.6 | 12.1
ACCGAAUGAACAUGAGGAUCACCCAUGUACACGAAAGUGAAUGAGGAUAUCGAUAGCAAAGCUAUCGAGAAGGCAUGGGUCGGU |  |  | 565 | 144
ACCGGCGCUUACAUGAGGAUCACCCAUGUGCGCACUCGGGCACAGGAUAUCCAUGGUAAGUAUCGGGAGAAGGGUGAGAAGAAU |  |  | 163 | 309
ACGACGAAAGUCGAACGAUGAUCGAGAAGGACAUGAGGAUCACCCAUGUUCCGUGUAACACGCAUGUAGGAUAUCGAUCAUCGA | 5.17 | 11.4 |  | 
ACGACGAAAGUCGAACGAUGUAGCAGAAGGACAUGAGGAUCACCCAUGUCAGCUGUAACAGCCAUGUAGGAUAUGCUACAUCGU | 4.29 | 5.41 |  | 

Sequence | apparent Kd [1] [nM] | apparent Kd [2] [nM] | apparent Kd [3] [nM] | apparent Kd [4] [nM]
ACGCCUCCUGUCAGGAUAUGCAUCGGGCUUCCGCAGCAGAAGGGACAUGAGGAUCACCCAUGUCAAAUAAAAUC | 17.6 | 58.3 |  | 
ACGGCAAUCGAAGGAUAUGGUUACAUGAGGAUCACCCAUGUCUAGGGUCUAAUUAGGUAUAACUACCAGAAGGUCGAAGGCCUA | 67.6 | 72.5 |  | 
ACGGCUAACCCAGUUUAAAUCUCAAGAAGGGUACACUGGGCAAGGUACAUGAGGAUCACCCAUGUACAGGAUAUUGAGAUGAGA | 25.6 | 45.4 |  | 
ACGGCUGUCAGAGGAUAUGGUUACAUGAGGAUCACCCAUGUCAAGGGUCUAACUAAGUAUAGCUACUAGAAGGCUGAUGGCCGA | 158 | 107 |  | 
ACGGCUGUCAGAGGAUAUGGUUACAUGAGGAUCACCCAUGUCAAGGGUCUAAUUAAGUAUAACUACUAGAAGGCUGAUGGCCUA | 263 | 144 |  | 
ACGUAUAGAGGAUAUAGUGAAUAUUACAUGAGGAUCACCCAUGUUCUUCAAAGUAUAUUUCUAGAAGGCUAAUGAA | 35 | 92.7 |  | 
ACGUGACGGAGCGCGAGUGGACGGAGAAGGCAGACAUGAGGAUCACCCAUGUGAGCCUGCUAUUCUGAGGAUAUCCGUCCGCAC | 32.5 | 203 |  | 
ACGUGACGUUAGGAUAUUAACUACCUGCCAUCUUAAGAAGGAACGACAUGAGGAUCACCCAUGUGAAUCCGCGA | 26.7 | 27 |  | 
ACGUGUAAUACAGGAUAUGUAUUGGAUUAAUCAACCAGUUAUUAAGUAACGACAGAAGGGUAUACAUGAGGAUCACCCAUGUUA | 24.2 | 20.2 |  | 
ACGUGUCGUGUAGGAUAUGACACAGGAAACUGGUCAGAAGGACAUGAGGAUCACCCAUGUAAAAUGUUCAAGAAUAACGUAUGC | 43.3 | 108 |  | 
ACGUGUUAUACAGGAUAUGUUUAGGUACAAUCAUCCAGAUAUUAAUUUAUAACAGAAGGGUAAACAUGAGGAUCACCCAUGUCA | 18.4 | 15.1 |  | 
ACUAGAUGAGGAUAUGCAUAUUUUCGUGUUCUUCUAGGUUAACAUGAGGAUCACCCAUGUAGAAGGCGUCUAUG | 21.1 | 47.6 |  | 
ACUAUACGAGGAUAUACUGUCAGUACUCAGAGGUUAAUGUGACAUGAGGAUCACCCAUGUAGAAGGCGUUUACU | 28.9 | 31.3 |  | 
ACUCGAUUUUUGGGUUUACUAUAUGAGGAUAUCAUACAUCUAUACAUGAGGAUCACCCAUGUUACUGAGAAGGCAUAUAUAAUA |  |  | 17.3 | 6.77
ACUGGUCAAGGAUAUACAAUCGUGCUUCGGCACGUAAGAUCACAUGAGGAUCACCCAUGUAGAAGGUGACCAGU | 38.6 | 470 |  | 
ACUUCUAAGCAGAAGGCAGUCAUAGCAUUCGUCAUGUAGACAUGAGGAUCACCCAUGUAUAGUGCUGAGGAUAUGCUUGGAUAG | 11.8 | 10.7 |  | 
ACUUGCUUGCAGAAGGGUGACAUGAGGAUCACCCAUGUAGCGGGCCGGCUUAAAGUCAGCGCGCCACAGGAUAUGCAGGCCUCG |  |  | 14.2 | 35.1
ACUUUAGUAUCACAUGUAUUACAUGAGGAUCACCCAUGUUACUAGGAUAUGUAUUAGAAUUUACAACAGAAGGAGUAAGAAUGU | 8.17 | 9.83 |  | 
ACUUUAUUUGAGAAGGUGAAGUGGAAACAUGAGGAUCACCCAUGUAAUAGGAAGCCUAUUUUUAUCAAGGAUAUCAAAUAAAGA |  |  | 7.89 | 7.86
ACUUUGUUUGAGAAGGUGAAGUGGAAACAUGAGGAUCACCCAUGUAUUAGGAAGCCUGGUUUUGUCAAGGAUAUCGGGUAAAGA |  |  | 12 | 10.1
AGAAAACAUGAGGAUCACCCAUGUAGAAAUAUGGGAGGAUAUACAAAGACGAAAGUCGAGGUAGAAGGCCUAAAGA |  |  | 100 | 23.4
AGAAAACAUGAGGAUCACCCAUGUCAAGCUAAUCAAGGAUAUGGGUCGGGAAAUCCCGCACCAGAAGGUGAAAUGC |  |  | 123 | 24.5
AGAAACAGAGGAUAUCGCGGACAGCACAUGAGGAUCACCCAUGUGAUGCUCCGCGGGCCGCGAGAAGGCUGAAAUG | 15.1 | 36.8 |  | 
AGAAACUACGAGAAGGACAUGUGGUCCAAAAGAAACAUGAGGAUCACCCAUGUAGGAUAUCGUAGUUUCAGGAUCGUGAGAUCA | 280 | 56.8 |  | 
AGAAACUACGAGAAGGACAUGUGGUCCUUCCAAAACAUGAGGAUCACCCAUGUAGGAUAUCGUAGUUUCAGGAUCGUGAGAUCA | 11.5 | 4.61 |  | 
AGAAACUACGAGAAGGACAUGUGGUCCUUCUAAAACAUGAGGAUCACCCAUGUAGGAUAUCGUAGUUUCAGGAUCGUGAGAUCA | 35.5 | 7.27 |  | 
AGAAAGUCAGGAUAUCAGAAUAAGUCGAAAACGACUAGUAAUGAGAAGGGACAUGAGGAUCACCCAUGUAAGAA | 30.6 | 37.4 |  | 
